According to ChEMBL document CHEMBL2439956, “Synthesis and biological evaluation of novel formyl-pyrazoles bearing coumarin moiety as potent antimicrobial and antioxidant agents” (2013):
Values after ≈ are worked out from the molar mass of the structure shown. Active and inactive are the calls of the source. No cut-off for these calls is given here.

Legend:
[1] = tested on: Candida albicans; assay: Antifungal activity against Candida albicans by broth dilution technique; format: functional
In short: (§1)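 Broth dilution technique; each MIC (µg/mL) is the mean of three determinations run in triplicate against the bacterial and fungal strains.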

[2] = tested on: Aspergillus flavus; assay: Antifungal activity against Aspergillus flavus by broth dilution technique; format: functional; in short: as §1
[3] = tested on: Aspergillus niger; assay: Antifungal activity against Aspergillus niger by broth dilution technique; format: functional; in short: as §1
[4] = tested on: Cryptococcus neoformans; assay: Antifungal activity against Cryptococcus neoformans by broth dilution technique; format: functional; in short: as §1
[5] = tested on: Radical scavenging activity; assay: Antioxidant activity assessed as DPPH radical scavenging activity at 30 ug/ml relative to butylated hydroxytoluene; format: functional
In short: (§2)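 DPPH radical scavenging assay with BHT as standard antioxidant. Samples were tested at five concentrations (10, 20, 30, 40 and 50 µg/mL) in triplicate, alongside a control at 0 µg/mL. Read-out is % radical scavenging, reported as mean ± SD.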

[6] = tested on: Radical scavenging activity; assay: Antioxidant activity assessed as DPPH radical scavenging activity at 40 ug/ml relative to butylated hydroxytoluene; format: functional; in short: as §2
[7] = tested on: Radical scavenging activity; assay: Antioxidant activity assessed as DPPH radical scavenging activity at 50 ug/ml relative to butylated hydroxytoluene; format: functional; in short: as §2
[8] = tested on: Pseudomonas aeruginosa; assay: Antibacterial activity against Pseudomonas aeruginosa by broth dilution technique; format: functional; in short: as §1
[9] = tested on: Escherichia coli; assay: Antibacterial activity against Escherichia coli by broth dilution technique; format: functional; in short: as §1
[10] = tested on: Radical scavenging activity; assay: Antioxidant activity assessed as DPPH radical scavenging activity at 10 ug/ml relative to butylated hydroxytoluene; format: functional; in short: as §2
[11] = tested on: Staphylococcus aureus; assay: Antibacterial activity against Staphylococcus aureus by broth dilution technique; format: functional; in short: as §1
[12] = tested on: Radical scavenging activity; assay: Antioxidant activity assessed as DPPH radical scavenging activity at 20 ug/ml relative to butylated hydroxytoluene; format: functional; in short: as §2
[13] = tested on: Streptococcus pyogenes; assay: Antibacterial activity against Streptococcus pyogenes by broth dilution technique; format: functional; in short: as §1
[14] = tested on: Aspergillus flavus; assay: Antifungal activity against Aspergillus flavus at 200 ug/ml by broth dilution technique; format: functional, organism-based
[15] = tested on: Candida albicans; assay: Antifungal activity against Candida albicans at 200 ug/ml by broth dilution technique; format: functional, organism-based
[16] = tested on: Escherichia coli; assay: Antibacterial activity against Escherichia coli at 200 ug/ml by broth dilution technique; format: functional, organism-based
[17] = tested on: Streptococcus pyogenes; assay: Antibacterial activity against Streptococcus pyogenes at 200 ug/ml by broth dilution technique; format: functional, organism-based

Structure (SMILES)	MIC [1]	MIC [2]	MIC [3]	MIC [4]	Activity [5] [%]	Activity [6] [%]	Activity [7] [%]	MIC [8]	MIC [9]	Activity [10] [%]	MIC [11]	Activity [12] [%]	MIC [13]	Activity [14]	Activity [15]	Activity [16]	Activity [17]
C[C@@H]1[C@H](O)[C@@H](C)/C=C/C=C/C=C/C=C/C=C/C=C/C=C/[C@H](O[C@@H]2O[C@H](C)[C@@H](O)[C@H](N)[C@@H]2O)C[C@@H]2O[C@](O)(C[C@@H](O)C[C@@H](O)[C@H](O)CC[C@@H](O)C[C@@H](O)CC(=O)O[C@H]1C)C[C@H](O)[C@H]2C(=O)O [AMPHOTERICIN B]	25 µg/mL (≈ 27.1 µM)	50 µg/mL (≈ 54.1 µM)	50 µg/mL (≈ 54.1 µM)	25 µg/mL (≈ 27.1 µM)													
Cc1cc(=O)oc2c(-c3nn(-c4ccc(Cl)cc4)cc3C=O)c(O)ccc12	25 µg/mL (≈ 65.7 µM)	60 µg/mL (≈ 158 µM)	40 µg/mL (≈ 105 µM)	15 µg/mL (≈ 39.4 µM)	58.1	63.9	69.3	15 µg/mL (≈ 39.4 µM)	30 µg/mL (≈ 78.8 µM)	48.9	15 µg/mL (≈ 39.4 µM)	53.3	35 µg/mL (≈ 91.9 µM)				
COc1ccccc1-n1cc(C=O)c(-c2c(O)ccc3c(C)cc(=O)oc23)n1	50 µg/mL (≈ 133 µM)	25 µg/mL (≈ 66.4 µM)	50 µg/mL (≈ 133 µM)	25 µg/mL (≈ 66.4 µM)	13.3	15.6	17.4	25 µg/mL (≈ 66.4 µM)	75 µg/mL (≈ 199 µM)	11.1	30 µg/mL (≈ 79.7 µM)	12	50 µg/mL (≈ 133 µM)				
Cc1cc(=O)oc2c(-c3nn(-c4ccc([N+](=O)[O-])cc4[N+](=O)[O-])cc3C=O)c(O)ccc12	inactive	inactive	inactive	inactive	47.1	51.1	56	20 µg/mL (≈ 45.8 µM)	40 µg/mL (≈ 91.7 µM)	34.7	40 µg/mL (≈ 91.7 µM)	41.9	75 µg/mL (≈ 172 µM)				
COc1ccccc1N/N=C(/C)c1c(O)ccc2c(C)cc(=O)oc12	30 µg/mL (≈ 88.7 µM)	40 µg/mL (≈ 118 µM)	50 µg/mL (≈ 148 µM)	40 µg/mL (≈ 118 µM)				inactive	50 µg/mL (≈ 148 µM)		30 µg/mL (≈ 88.7 µM)		60 µg/mL (≈ 177 µM)				
C/C(=N/Nc1ccc([N+](=O)[O-])cc1[N+](=O)[O-])c1c(O)ccc2c(C)cc(=O)oc12	inactive	inactive	inactive	inactive				inactive	inactive		50 µg/mL (≈ 126 µM)		75 µg/mL (≈ 188 µM)				
Cc1cc(=O)oc2c(-c3nn(-c4ccccc4)cc3C=O)c(O)ccc12			100 µg/mL (≈ 289 µM)	50 µg/mL (≈ 144 µM)	46.4	50.1	57.8	50 µg/mL (≈ 144 µM)	30 µg/mL (≈ 86.6 µM)	39.4	inactive	42.1	inactive	inactive	inactive		
C/C(=N/Nc1ccccc1C)c1c(O)ccc2c(C)cc(=O)oc12			75 µg/mL (≈ 233 µM)	40 µg/mL (≈ 124 µM)				100 µg/mL (≈ 310 µM)	75 µg/mL (≈ 233 µM)		40 µg/mL (≈ 124 µM)		50 µg/mL (≈ 155 µM)	inactive	inactive		
C/C(=N/Nc1ccccc1)c1c(O)ccc2c(C)cc(=O)oc12	50 µg/mL (≈ 162 µM)	75 µg/mL (≈ 243 µM)	75 µg/mL (≈ 243 µM)	50 µg/mL (≈ 162 µM)				25 µg/mL (≈ 81.1 µM)	inactive		40 µg/mL (≈ 130 µM)		inactive			inactive	inactive
Cc1ccccc1-n1cc(C=O)c(-c2c(O)ccc3c(C)cc(=O)oc23)n1			60 µg/mL (≈ 166 µM)	30 µg/mL (≈ 83.2 µM)	14.1	15.1	17.1	50 µg/mL (≈ 139 µM)	40 µg/mL (≈ 111 µM)	12.8	30 µg/mL (≈ 83.2 µM)	13.8	50 µg/mL (≈ 139 µM)	inactive	inactive		
O=C(O)c1cn(C2CC2)c2cc(N3CCNCC3)c(F)cc2c1=O [CIPROFLOXACIN]									25 µg/mL (≈ 75.4 µM)				50 µg/mL (≈ 151 µM)				
C/C(=N/Nc1ccc(Cl)cc1)c1c(O)ccc2c(C)cc(=O)oc12	30 µg/mL (≈ 87.5 µM)	50 µg/mL (≈ 146 µM)	60 µg/mL (≈ 175 µM)	25 µg/mL (≈ 72.9 µM)				25 µg/mL (≈ 72.9 µM)	50 µg/mL (≈ 146 µM)		20 µg/mL (≈ 58.3 µM)		50 µg/mL (≈ 146 µM)				
